From PubChem BioAssay
Compounds with a hit are over-represented: about 4.6% of the library has one in this group of screens.
HDAC3 inhib: HDAC3 deacetylase inhibitors, primary screen, biochemical, fluorescence, cell-free homogeneous | recombinant HDAC3, fluorogenic peptide/trypsin coupled | inhibition, % at 8.3 µM | 320,000 compounds, 0.15% hits; in the data active = inhibition above about 26%, passing the limit was not always enough; inconclusive = no clear call, values can overlap the other calls
PfM18AAP inh: PfM18AAP inhibitors, malaria aminopeptidase, primary screen, biochemical, QFRET, recombinant enzyme | M18 aspartyl aminopeptidase (Plasmodium falciparum 3D7) | H-Glu-NHMec fluorogenic cleavage | inhibition, % at 7.35 µM | 290,000 compounds, 1.2% hits;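 active = inhibition above the campaign mean inhibition over all tested compounds plus 3 SD, cut at about 28% in these data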
FAS-TE inh: FAS thioesterase domain inhibitors, primary screen, biochemical, fluorescence intensity, uHTS. Fatty acid synthase (Homo sapiens), P49327. recombinant FAS-TE, OMFH fluorogenic substrate, fluorescence endpoint. inhibition, % at 15 µM. 360,000 compounds, 0.67% hits. AID 602261, 2012;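 active = compounds whose normalised, plate-corrected inhibition of enzyme fluorescence in the single-dose primary screen is 50% or more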
Target sequence (P49327 whole entry, looked up, the tested form may be a part): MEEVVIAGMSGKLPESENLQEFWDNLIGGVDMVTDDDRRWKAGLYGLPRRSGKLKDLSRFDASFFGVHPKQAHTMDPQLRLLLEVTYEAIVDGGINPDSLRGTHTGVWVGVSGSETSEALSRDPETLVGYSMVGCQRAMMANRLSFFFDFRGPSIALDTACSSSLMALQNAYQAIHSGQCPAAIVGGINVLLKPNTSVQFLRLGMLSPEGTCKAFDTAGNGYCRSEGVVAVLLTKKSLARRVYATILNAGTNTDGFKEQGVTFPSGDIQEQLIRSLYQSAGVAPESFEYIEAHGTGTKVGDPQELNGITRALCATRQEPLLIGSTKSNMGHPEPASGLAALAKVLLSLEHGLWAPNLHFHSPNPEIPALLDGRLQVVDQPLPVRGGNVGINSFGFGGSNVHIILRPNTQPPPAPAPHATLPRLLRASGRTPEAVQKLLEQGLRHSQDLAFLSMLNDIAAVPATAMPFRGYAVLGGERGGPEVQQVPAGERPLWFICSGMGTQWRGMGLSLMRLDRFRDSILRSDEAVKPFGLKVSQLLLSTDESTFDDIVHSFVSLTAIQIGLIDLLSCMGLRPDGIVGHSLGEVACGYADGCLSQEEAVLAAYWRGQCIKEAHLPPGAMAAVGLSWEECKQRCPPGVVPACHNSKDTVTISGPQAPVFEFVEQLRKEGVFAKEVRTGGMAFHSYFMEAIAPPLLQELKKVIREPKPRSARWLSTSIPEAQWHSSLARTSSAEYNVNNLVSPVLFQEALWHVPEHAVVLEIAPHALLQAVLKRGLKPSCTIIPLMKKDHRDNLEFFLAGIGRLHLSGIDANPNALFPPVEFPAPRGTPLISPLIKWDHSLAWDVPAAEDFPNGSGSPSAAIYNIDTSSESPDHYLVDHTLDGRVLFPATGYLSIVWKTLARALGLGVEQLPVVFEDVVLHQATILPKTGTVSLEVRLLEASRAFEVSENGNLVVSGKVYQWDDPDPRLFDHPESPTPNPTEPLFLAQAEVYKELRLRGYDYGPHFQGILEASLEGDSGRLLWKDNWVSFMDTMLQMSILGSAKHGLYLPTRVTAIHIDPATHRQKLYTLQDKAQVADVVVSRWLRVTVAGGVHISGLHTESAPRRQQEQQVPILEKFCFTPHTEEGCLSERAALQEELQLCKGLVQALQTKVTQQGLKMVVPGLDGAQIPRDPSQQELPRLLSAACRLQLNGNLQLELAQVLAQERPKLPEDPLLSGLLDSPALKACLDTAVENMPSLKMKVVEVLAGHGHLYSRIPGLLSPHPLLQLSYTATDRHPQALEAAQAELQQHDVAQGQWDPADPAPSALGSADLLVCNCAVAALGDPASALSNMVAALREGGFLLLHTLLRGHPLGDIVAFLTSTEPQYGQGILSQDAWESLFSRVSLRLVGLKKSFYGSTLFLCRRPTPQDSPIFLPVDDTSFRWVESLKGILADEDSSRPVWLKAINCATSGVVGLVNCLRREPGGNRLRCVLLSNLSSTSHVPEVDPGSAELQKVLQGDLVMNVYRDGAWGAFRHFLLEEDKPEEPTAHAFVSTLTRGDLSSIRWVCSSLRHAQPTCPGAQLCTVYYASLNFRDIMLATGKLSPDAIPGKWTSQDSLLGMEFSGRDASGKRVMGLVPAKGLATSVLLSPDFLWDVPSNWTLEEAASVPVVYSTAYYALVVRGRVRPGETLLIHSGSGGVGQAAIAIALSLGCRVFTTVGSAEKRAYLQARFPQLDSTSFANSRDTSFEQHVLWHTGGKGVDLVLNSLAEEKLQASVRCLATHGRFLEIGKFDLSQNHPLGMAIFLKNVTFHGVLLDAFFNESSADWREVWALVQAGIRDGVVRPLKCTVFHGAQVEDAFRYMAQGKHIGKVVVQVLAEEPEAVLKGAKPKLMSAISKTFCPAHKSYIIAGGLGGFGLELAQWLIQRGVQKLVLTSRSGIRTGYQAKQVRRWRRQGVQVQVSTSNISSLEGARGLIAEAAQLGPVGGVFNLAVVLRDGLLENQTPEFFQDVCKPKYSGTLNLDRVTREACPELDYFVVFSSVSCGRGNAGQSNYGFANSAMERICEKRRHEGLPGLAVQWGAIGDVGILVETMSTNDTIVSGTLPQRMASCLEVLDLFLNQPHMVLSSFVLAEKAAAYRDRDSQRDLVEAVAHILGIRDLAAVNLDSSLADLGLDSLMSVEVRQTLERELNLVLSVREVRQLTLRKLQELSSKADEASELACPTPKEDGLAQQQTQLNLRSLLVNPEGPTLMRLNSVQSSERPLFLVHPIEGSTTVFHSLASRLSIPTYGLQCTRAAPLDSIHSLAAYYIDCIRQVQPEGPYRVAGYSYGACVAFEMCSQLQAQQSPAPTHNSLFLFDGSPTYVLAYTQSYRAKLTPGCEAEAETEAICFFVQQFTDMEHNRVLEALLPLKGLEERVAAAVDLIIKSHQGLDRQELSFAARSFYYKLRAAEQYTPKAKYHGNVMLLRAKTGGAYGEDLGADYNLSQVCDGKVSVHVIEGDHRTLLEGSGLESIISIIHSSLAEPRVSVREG
UCH37 DUB inh: inhibitors of human UCH37 deubiquitinase, primary screen, biochemical, Ub-AMC cleavage, fluorescence | Ubiquitin carboxyl-terminal hydrolase isozyme L5 (Homo sapiens), Q9Y5K5 | purified proteasome/UCH37 | inhibition, % (no concentration beside the values) | 330,000 compounds, 0.33% hits | AID 588478, 2011;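 active = mean inhibition over replicate wells above about 20%, limit read from the data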
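Reagent: Ub-AMC substrate; assay system: Proteasome-associated human UCH37 deubiquitinase; controls: no-proteasome and no-compound wells; read-out: % inhibition of Ub-AMC cleavage fluorescence; timing: 30 min preincubation with enzyme, 25 min cleavage at room temperature; signal: AMC fluorescence from Ub-AMC cleavage, excitation 355 nm, emission 460 nm; buffer or medium: Tris-HCl pH 7.4 plus ovalbumin, ATP-MgCl2, DTT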
ALR inh: inhibitors of human ALR sulfhydryl oxidase, primary screen, biochemical, H2O2 detection, HRP-luminol luminescence, single point | FAD-linked sulfhydryl oxidase ALR (Homo sapiens), P55789 | purified ALR, DTT oxidation | inhibition, % (concentration not given with the values) | 290,000 compounds, 3.8% hits;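 active = mean replicate inhibition above about 79%, with every replicate also reaching it, limit read from the data; inconclusive = only one of the two criteria met; inactive = mean below limit and not every replicate reaching it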
Rtt109 HAT inh: inhibitors of C. albicans Rtt109/Vps75 HAT, primary screen, biochemical, ThioGlo CoA-SH fluorescence, plate reader; inhibition, % at 34.9 µM; 330,000 compounds, 0.16% hits; Histone acetyltransferase RTT109 (Candida albicans (strain SC5314 / ATCC MYA-2876)), …; AID 540336, 2011; purified Rtt109/Vps75, 4 h;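 active = inhibition of at least 50% in every replicate; inconclusive = best replicate reaches 50% inhibition but some replicates fall short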
Hits are given with their value; n = inactive; u = inconclusive; x = not tested or not shown.

SMILES	HDAC3 inhib	PfM18AAP inh	FAS-TE inh	UCH37 DUB inh	ALR inh	Rtt109 HAT inh
COc1ccc(N2CCN(C(=O)CN3CCN(C(c4ccccc4)c4ccccc4)CC3)CC2)cc1	n	n	n	n	n	n
Cc1cc(C)nc(SCc2cn3cc(Cl)ccc3n2)n1	n	n	n	n	n	n
O=C(NNC(=S)Nc1ccc(Br)cc1)c1ccccc1Br	n	n	n	n	99	n
O=S(=O)(c1ccc2ccccc2c1)N1CCN=C1SCc1cccnc1	n	n	n	n	99	n
Cc1ccc(C(=O)NN=CC2=Cc3ccccc3OC2C)cc1 (stereo unspecified)	x	x	x	n	x	x
O=[N+]([O-])c1ccc(C=Nn2c(COc3ccccc3)n[nH]c2=S)cc1	x	x	x	n	x	x
CCOC(=O)c1c(N)sc(C(N)=O)c1C	n	n	n	n	n	n
CCN1CC(=NS(=O)(=O)N=C2CN(CC)C(=O)N2CC)N(CC)C1=O	x	x	x	n	x	x
S=c1[nH]nc(COc2ccccc2)n1/N=C/c1ccco1	n	28	n	x	n	x
CCNC(=O)C(=O)NN=Cc1cc([N+](=O)[O-])ccc1O	x	x	x	n	x	x
Cc1ccc(C=NNC(=S)NC(C)C)o1	x	x	x	n	x	x
O=C(CNC(=O)c1ccc(Br)o1)NC12CC3CC(CC(C3)C1)C2	n	n	n	n	n	57.6
ClCc1csc(-c2ccc(Cl)cc2)n1	n	n	n	n	98	n
COc1ccc(Cn2c(-c3ccc(OC)cc3)n[nH]c2=S)cc1	n	n	n	n	95	n
CN(CC(=O)Nc1cccc(F)c1)C(=O)c1ccc(C2SCCS2)cc1	59	x	n	n	n	n
Cc1ccc(CN2CCSc3ccc(C(=O)NCc4ccccn4)cc32)cc1	n	n	n	n	98	n
COc1nc(NCC(C)C)nc(Oc2ccc(=O)n(-c3ccccc3)n2)n1	n	n	n	n	79	n
C=CCOc1ccc(CNc2ccc3[nH]c(=O)[nH]c3c2)cc1OC	x	n	n	n	x	n
CCOc1c(Br)cc(CNc2ccc(N3CCN(C(C)=O)CC3)cc2)cc1OC	n	n	n	n	98	n
Cc1ccc(-n2c(O)c(C=NCc3ccccn3)c3ccccc3c2=O)cc1C	u	n	n	n	n	62
CCN1CCN(CCC(=O)Nc2ccc(Br)cc2)CC1	x	n	n	n	n	n
CC(=O)N(C)c1ccc(N=Nc2c(C)[nH]n(C(N)=S)c2=O)cc1	n	n	n	n	x	n
CC1(C)N([O-])c2cc([N+](=O)[O-])ccc2[N+]1=O	n	n	x	57	n	x
C=COC(=O)CSc1snc(SCC(=O)OC)c1C#N	n	n	n	n	98.6	n
Cc1oc(-c2ccc(Cl)cc2)nc1CS(=O)CC(=O)NCc1cccs1 (stereo unspecified)	n	n	n	n	99	n
SMILES	HDAC3 inhib	PfM18AAP inh	FAS-TE inh	UCH37 DUB inh	ALR inh	Rtt109 HAT inh
COc1ccc(-c2nc(SCC(=O)Nc3nccs3)c(-c3ccc(Cl)cc3)[nH]2)cc1	n	n	n	n	n	n
COc1cccc(CNc2ccc3[nH]c(=O)[nH]c3c2)c1OCc1ccccc1	n	n	n	n	99	n
CC(/C=C/c1ccccc1)=NNC(=O)CNC(=O)c1ccc2c(c1)OCO2	x	x	x	n	x	x
CCOC(=O)c1c(N)sc(C(=O)N(CC)CC)c1C	n	n	n	n	96	n
CCOc1ccccc1N1CC(C(=O)Nc2ccccc2N2CCOCC2)CC1=O (stereo unspecified)	n	n	n	n	n	n
O=C(CN1CCCCCC1)Nc1cccc([N+](=O)[O-])c1	n	n	n	n	n	n
Cc1ccc(S(=O)(=O)N=C(N)Nc2nc(C)c3ccc(C)cc3n2)cc1	x	x	x	n	x	x
S=c1[nH]nc(COc2ccccc2)n1N=Cc1ccco1	x	x	x	n	x	x
CCOc1cc(/C=N/Nc2nc3ccccc3[nH]2)cc(Br)c1OCC(=O)N(C)C	n	n	n	x	98.4	n
Cc1ccc(NC2CCCN(C(=O)CCC3=NNC(=O)CC3)C2)cc1C (stereo unspecified)	n	n	n	n	98	n
CCc1ccccc1NC(=O)C1CCN(C(=O)c2ccc([N+](=O)[O-])cc2)CC1	n	n	n	n	n	58
CC(=NOC(=O)c1ccccc1)c1oc(C)nc1C	x	x	x	n	x	x
COc1ccccc1-c1c(C)oc2cc(OC(=O)c3ccco3)ccc2c1=O	31	n	n	n	n	n
COc1ccc(C=NNC(=O)c2cccc(Br)c2)cc1COc1ccccn1	x	x	x	n	x	x
O=C(CN1CCCCCCC1)NN=Cc1ccc(F)c(F)c1	x	x	x	n	x	x
CCCCN1C2=NC(c3ccccc3)CN2c2ccccc21 (stereo unspecified)	n	x	n	n	93	n
O=C(NN=Cc1ccncc1)c1cc2ccccc2o1	x	x	x	n	x	x
O=[N+]([O-])c1ccccc1C=Nn1c(COc2ccccc2)n[nH]c1=S	x	x	x	n	x	x
CN(C)c1ccc(/C=C/C=NNc2nc(N3CCOCC3)nc(N3CCOCC3)n2)cc1	x	x	x	n	x	x
Cc1snnc1C(=O)NC(=S)Nc1ccccc1	n	n	n	n	92.1	n
Cc1ccc(N/N=C/c2cccnc2)cc1	n	n	n	x	100.7	n
CNC(=S)NCCc1c[nH]c2ccc(OC)cc12	n	n	n	n	99	n
O=C(CN1CCCCC1)N1CCN(c2ccccc2)CC1	n	n	n	n	n	x
CCOC(=O)c1cn(CC)c2cc(N3CCSCC3)c(F)cc2c1=O	n	n	n	n	99	n
O=C(Cn1cncn1)NN=Cc1cccnc1	x	x	x	n	x	x
SMILES	HDAC3 inhib	PfM18AAP inh	FAS-TE inh	UCH37 DUB inh	ALR inh	Rtt109 HAT inh
Cc1ccc(NC2=CC(=O)CC(c3ccco3)C2)c(N)c1 (stereo unspecified)	n	n	n	n	98	n
c1ccc(Nc2ccccc2Nc2ccccn2)nc1	n	n	n	n	89	n
CCn1c(SCC(=O)NN=Cc2ccc(O)c(OC)c2)nc2ccccc21	x	x	x	n	x	x
CCn1c(N)c(C(=O)NCc2ccc3c(c2)OCO3)sc1=S	n	n	n	n	99	n
Cc1nn(S(=O)(=O)c2ccc(C(C)C)cc2)c(C)c1S(=O)(=O)N1CCOCC1	n	n	n	n	n	54.3
O=C(NN=Cc1ccc(N2CCOCC2)cc1)c1cccs1	x	x	x	n	x	x
O=C(CSCc1ccco1)c1ccc(Cl)s1	90	n	x	x	98	x
CCNc1nc(CSc2ccccc2)nc2sc(C)c(C)c12	n	n	n	n	82.8	n
